IDH1 mut inh – IDH1 R132H (human) inhibition. inhibition, % at 10 µM. AID 624101. IDH1 R132H reductase, diaphorase/resazurin fluorescence, 60 min. 70,000 compounds, 0.18% hits; in the data active = inhibition above about 34%; inconclusive = no clear call, values can overlap the other calls; inactive = below about 11%;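 also: 0% = DMSO and 100% = no enzyme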
KDM4C inh – blocks human GASC-1 (KDM4C) demethylase activity; GST-KDM4C 2-372, H3K9me3 peptide, LANCE TR-FRET; 96,000 compounds, 0.15% hits; Q9H3R0; inhibition, % at 12.5 µM;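 active = mean replicate inhibition above about 25%, with at least 55% of replicates also reaching it, limit read from the data, passing the limit was not always enough; inconclusive = only one of those two conditions met; inactive = neither condition met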
Target sequence (Q9H3R0 2-372 limits assumed): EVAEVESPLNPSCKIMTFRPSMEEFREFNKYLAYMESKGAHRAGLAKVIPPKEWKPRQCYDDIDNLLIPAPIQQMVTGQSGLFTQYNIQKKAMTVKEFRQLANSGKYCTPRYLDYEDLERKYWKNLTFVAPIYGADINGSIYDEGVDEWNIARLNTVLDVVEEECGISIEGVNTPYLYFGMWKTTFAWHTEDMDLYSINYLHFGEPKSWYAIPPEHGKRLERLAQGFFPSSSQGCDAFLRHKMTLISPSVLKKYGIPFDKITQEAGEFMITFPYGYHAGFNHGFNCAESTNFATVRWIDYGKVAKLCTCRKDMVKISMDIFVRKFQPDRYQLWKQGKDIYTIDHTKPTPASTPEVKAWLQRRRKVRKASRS
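Compound: one test concentration per compound; Material: GST-GASC-1 enzyme fragment 2-372; Amount: GASC-1 enzyme at 10 nM final in reaction; Also added: H3K9me3 peptide substrate, Fe(II), 2-oxoglutarate; Technique: LANCE TR-FRET; Times: 30 min demethylation and 1 h detection at room temperature.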
Pf Dd2 growth – inhibitors of Plasmodium falciparum Dd2 growth | activity change, % at 10 µM | P. falciparum Dd2 growth, SYBR Green, 72 h; active compounds read low | 94,000 compounds, 2.3% hits | AID 1159554; in the data active = activity change below about -80%; inconclusive = no clear call, values can overlap the other calls
T cruzi growth-1 – T. cruzi proliferation inhibition; T. cruzi beta-gal in NIH3T3, GalScreen luminescence, 90 h; inhibition, % at 8.34 µM; 77,000 compounds, 5.9% hits; AID 624255;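 active = mean inhibition above about 93%, with at least 55% of replicates each passing it, limit read from the data, passing the limit was not always enough; inconclusive = only one of those two conditions holds; inactive = neither condition holds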
T cruzi growth-2 – blocks T. cruzi growth in NIH3T3 host cells; shares compounds with T cruzi growth-1; 5,600 compounds, 72% hits; inhibition, % at 8.35 µM; AID 651739; T. cruzi beta-gal in NIH3T3, GalScreen luminescence, 90 h;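 active = mean replicate inhibition above about 95% and at least 55% of replicates individually reaching it, limit read from the data; inconclusive = only one of the two criteria is met; inactive = neither criterion is met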
T cruzi growth-3 – Trypanosoma cruzi proliferation inhibition; shares compounds with T cruzi growth-1; T. cruzi beta-gal in NIH3T3, GalScreen luminescence, 90 h; inhibition, % at 2.09 µM; 5,600 compounds, 21% hits;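 active = mean inhibition above about 95%, with at least 55% of replicates also reaching it, limit read from the data; inconclusive = meets just one of the two conditions; inactive = meets neither condition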;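 also: plate controls were neutral control median for no effect and positive control median for full effect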
3T3 cytotox – cytotoxicity in mouse NIH/3T3 fibroblasts. shares compounds with T cruzi growth-1. NIH/3T3 viability, CellTiter-Glo ATP luminescence, 90 h. cytotoxicity (signal decrease), % at 8.35 µM. 5,600 compounds, 14% hits. AID 651742;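 active = mean signal decrease across replicates above about 35% based on untreated-well scatter, with enough replicates individually passing, limit read from the data; inconclusive = no rule stated though some were filed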;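 also: 0% = median of neutral control wells and 100% = median of positive control wells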
3T3 cytotox 2 – NIH/3T3 (mouse) viability loss. inhibition, % at 24.9 µM. NIH/3T3 viability, CellTiter-Glo ATP luminescence, 90 h. shares compounds with T cruzi growth-1. 5,600 compounds, 56% hits;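 active = mean loss of cell viability signal at or above a set limit, and enough replicates individually reaching it; inconclusive = meets only the mean limit or only the replicate share; inactive = meets neither condition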;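 also: 0% = median of neutral control wells and 100% = median of positive control wells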
Numbers without * were called inactive. Sampled rows, rich in hits. Any-hit rate of the full collection: about 5.8%.

`CCCC#Cc1ccc2c(c1)O[C@H](CN(C)C(=O)c1ccccc1F)[C@@H](C)CN([C@H](C)CO)S2(=O)=O` gave IDH1 mut inh 0, KDM4C inh -3, Pf Dd2 growth -78, T cruzi growth-1 111*, T cruzi growth-2 110*, T cruzi growth-3 84, 3T3 cytotox -19 and 3T3 cytotox 2 8.
`C[C@@H]1CN([C@@H](C)CO)C(=O)c2c(c3ccccc3n2C)-c2ccccc2CO[C@@H]1CN(C)C(=O)Nc1ccccc1C(F)(F)F` gave KDM4C inh -2 and Pf Dd2 growth -52.
Screening CO[C@@H]1CN(C)C(=O)c2ccc(NC(=O)c3cc(C)on3)cc2OC[C@@H](C)N(S(=O)(=O)c2ccc(F)cc2)C[C@H]1C returned IDH1 mut inh 0, KDM4C inh 0, Pf Dd2 growth -72 and T cruzi growth-1 14.
For Cc1ccc(S(=O)(=O)Nc2ccc3c(c2)C(=O)N([C@H](C)CO)C[C@@H](C)[C@@H](CN(C)S(=O)(=O)c2ccc(C)cc2)OCCCC[C@H](C)O3)cc1 the results were KDM4C inh -1, Pf Dd2 growth -84*, T cruzi growth-1 103*, T cruzi growth-2 112*, T cruzi growth-3 inconclusive, 3T3 cytotox -39 and 3T3 cytotox 2 -3.
For C[C@H]1CN([C@@H](C)CO)S(=O)(=O)c2ccc(-c3ccccc3)cc2O[C@@H]1CN(C)S(=O)(=O)c1ccccc1F the results were IDH1 mut inh 0, KDM4C inh -4, Pf Dd2 growth -31, T cruzi growth-1 91*, T cruzi growth-2 99*, T cruzi growth-3 75, 3T3 cytotox 37* and 3T3 cytotox 2 38*.
For C[C@@H]1CN([C@H](C)CO)C(=O)c2cc(NC(=O)Nc3ccc(F)cc3)ccc2O[C@H]1CN(C)Cc1ccc(-c2ccccc2)cc1 the results were KDM4C inh -1, Pf Dd2 growth 9 and T cruzi growth-1 48.
Screening C[C@@H]1CCCCO[C@@H](CN(C)Cc2ccc(C(F)(F)F)cc2)[C@@H](C)CN([C@@H](C)CO)C(=O)c2cc(NC(=O)Nc3cccc4ccccc34)ccc2O1 returned IDH1 mut inh 2, KDM4C inh -3, Pf Dd2 growth 8, T cruzi growth-1 inconclusive, T cruzi growth-2 108*, T cruzi growth-3 100*, 3T3 cytotox 11 and 3T3 cytotox 2 8.
`C[C@@H]1CCCCO[C@H](CN(C)C)[C@@H](C)CN([C@H](C)CO)C(=O)c2cc(NC(=O)Nc3cccc4ccccc34)ccc2O1` gave KDM4C inh 5, Pf Dd2 growth 23 and T cruzi growth-1 69.
Screening COc1ccc(-c2ccc3c(c2)[C@@H]2[C@@H](CCN2C(=O)c2cnccn2)[C@H](CO)N3)cc1 returned KDM4C inh 0, Pf Dd2 growth -44, T cruzi growth-1 inconclusive, T cruzi growth-2 112*, T cruzi growth-3 85, 3T3 cytotox -9 and 3T3 cytotox 2 -32.
`N#Cc1cccc(-c2ccc3c(c2)[C@@H]2[C@@H](CCN2C(=O)c2ccc4c(c2)OCO4)[C@H](CO)N3)c1` gave KDM4C inh 1, Pf Dd2 growth -17, T cruzi growth-1 inconclusive, T cruzi growth-2 97*, T cruzi growth-3 73, 3T3 cytotox 30 and 3T3 cytotox 2 48*.
Screening C[C@H](CO)N1C[C@H](C)[C@H](CN(C)Cc2ccccc2)Oc2ccc(NC(=O)Nc3cccc4ccccc34)cc2CC1=O returned KDM4C inh 0, Pf Dd2 growth -46 and T cruzi growth-1 73.
For COc1ccc(S(=O)(=O)N(C)C[C@H]2OCCCC[C@@H](C)Oc3ccc(NC(=O)Nc4cccc5ccccc45)cc3C(=O)N([C@@H](C)CO)C[C@@H]2C)cc1 the results were IDH1 mut inh 0, KDM4C inh -5, Pf Dd2 growth -70 and T cruzi growth-1 79.
COc1ccc(NC(=O)N(C)C[C@@H]2OCc3cnnn3CCCC(=O)N([C@@H](C)CO)C[C@H]2C)c(OC)c1 was read as IDH1 mut inh -2, KDM4C inh 3, Pf Dd2 growth 8 and T cruzi growth-1 -14.
C[C@H](CO)N1C[C@H](C)[C@H](CN(C)Cc2ccc(-c3ccccc3)cc2)Oc2ccc(NC(=O)Nc3ccc(C(F)(F)F)cc3)cc2C1=O was read as IDH1 mut inh 4, KDM4C inh 0, Pf Dd2 growth 18, T cruzi growth-1 81*, T cruzi growth-2 98*, T cruzi growth-3 88, 3T3 cytotox 14 and 3T3 cytotox 2 105*.
For COc1ccccc1CNC(=O)C[C@H]1CC[C@H]2[C@@H](COC[C@@H](O)CN2Cc2cccc(-c3ccncc3)c2)O1 the results were KDM4C inh 1, T cruzi growth-1 113*, T cruzi growth-2 82, T cruzi growth-3 82, 3T3 cytotox 6 and 3T3 cytotox 2 31*.
COCC#Cc1ccc2c(c1)O[C@@H](CN(C)CC1CCCCC1)[C@H](C)CN([C@@H](C)CO)S2(=O)=O was read as IDH1 mut inh 0, KDM4C inh 2, Pf Dd2 growth -54, T cruzi growth-1 inconclusive, T cruzi growth-2 103*, T cruzi growth-3 90, 3T3 cytotox inconclusive and 3T3 cytotox 2 105*.
For C/C=C/c1ccc2c(c1)O[C@@H](CN(C)S(=O)(=O)c1ccccc1)[C@@H](C)CN([C@@H](C)CO)S2(=O)=O the results were IDH1 mut inh -23, KDM4C inh -2, Pf Dd2 growth -36 and T cruzi growth-1 65.
CC(C)CC#Cc1ccc2c(c1)O[C@H](CN(C)C(=O)C1CCC1)[C@@H](C)CN([C@@H](C)CO)S2(=O)=O was read as KDM4C inh -2, Pf Dd2 growth -54, T cruzi growth-1 106*, T cruzi growth-2 107*, T cruzi growth-3 83, 3T3 cytotox 15 and 3T3 cytotox 2 104*.
For COc1ccc(CN(C)C[C@H]2OCCCC[C@H](C)Oc3ccc(NC(=O)Cc4ccccc4)cc3C(=O)N([C@@H](C)CO)C[C@H]2C)cc1 the results were IDH1 mut inh 3, KDM4C inh 0, Pf Dd2 growth -63 and T cruzi growth-1 73.
For C[C@@H]1CN([C@@H](C)CO)C(=O)c2c(c3ccccc3n2C)-c2ccccc2CO[C@@H]1CN(C)S(=O)(=O)c1ccsc1 the results were IDH1 mut inh 3, KDM4C inh -2, Pf Dd2 growth -33 and T cruzi growth-1 62.
Screening C[C@@H]1CCCCO[C@H](CN(C)S(=O)(=O)c2ccc(Cl)cc2)[C@@H](C)CN([C@@H](C)CO)C(=O)c2cc(NC(=O)C3CCCCC3)ccc2O1 returned IDH1 mut inh 2, KDM4C inh 0, Pf Dd2 growth -81*, T cruzi growth-1 108*, T cruzi growth-2 112*, T cruzi growth-3 inconclusive, 3T3 cytotox 7 and 3T3 cytotox 2 -21.
C[C@@H]1CCCCO[C@@H](CN(C)C)[C@@H](C)CN([C@H](C)CO)C(=O)c2cc(NC(=O)CCCCCC(=O)Nc3ccccc3N)ccc2O1 was read as KDM4C inh 8 and Pf Dd2 growth 25.
Screening COc1ccc(-c2ccc3c(c2)O[C@H](CN(C)C(=O)Nc2ccccc2F)[C@@H](C)CN([C@@H](C)CO)S3(=O)=O)cc1 returned IDH1 mut inh 6, KDM4C inh -2, Pf Dd2 growth -70, T cruzi growth-1 98*, T cruzi growth-2 108*, T cruzi growth-3 54, 3T3 cytotox 33 and 3T3 cytotox 2 58*.
